According to ChEMBL document CHEMBL1145619, “Conformation-activity relationship on novel 4-pyridylmethylthio derivatives with antiangiogenic activity” (Bioorg Med Chem Lett, 2008):

Key:
HUVEC = assay: Antiproliferative activity against VEGF-induced HUVEC cells; type: functional, cell-based; conditions: Homo sapiens
[1] = target: T1, Vascular endothelial growth factor receptor 2 (Homo sapiens, UniProt P35968); assay: Inhibition of KDR by ELISA
How it was run: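 KDR kinase activity measured with a commercial kinase assay development kit by ELISA. The read-out is the phosphorylation level of a biotinylated peptide containing Tyr in its sequence.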

[2] = target: T1, Vascular endothelial growth factor receptor 2; assay: Inhibition of KDR at 10 uM by ELISA
How it was run: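 KDR kinase activity measured with a commercial kinase assay development kit by ELISA. The read-out is the phosphorylation level of a biotinylated peptide containing Tyr in its sequence. The table gives IC50 values, and gives percent inhibition at 10 µM where the IC50 exceeded the range.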

T1 sequence (P35968 whole entry): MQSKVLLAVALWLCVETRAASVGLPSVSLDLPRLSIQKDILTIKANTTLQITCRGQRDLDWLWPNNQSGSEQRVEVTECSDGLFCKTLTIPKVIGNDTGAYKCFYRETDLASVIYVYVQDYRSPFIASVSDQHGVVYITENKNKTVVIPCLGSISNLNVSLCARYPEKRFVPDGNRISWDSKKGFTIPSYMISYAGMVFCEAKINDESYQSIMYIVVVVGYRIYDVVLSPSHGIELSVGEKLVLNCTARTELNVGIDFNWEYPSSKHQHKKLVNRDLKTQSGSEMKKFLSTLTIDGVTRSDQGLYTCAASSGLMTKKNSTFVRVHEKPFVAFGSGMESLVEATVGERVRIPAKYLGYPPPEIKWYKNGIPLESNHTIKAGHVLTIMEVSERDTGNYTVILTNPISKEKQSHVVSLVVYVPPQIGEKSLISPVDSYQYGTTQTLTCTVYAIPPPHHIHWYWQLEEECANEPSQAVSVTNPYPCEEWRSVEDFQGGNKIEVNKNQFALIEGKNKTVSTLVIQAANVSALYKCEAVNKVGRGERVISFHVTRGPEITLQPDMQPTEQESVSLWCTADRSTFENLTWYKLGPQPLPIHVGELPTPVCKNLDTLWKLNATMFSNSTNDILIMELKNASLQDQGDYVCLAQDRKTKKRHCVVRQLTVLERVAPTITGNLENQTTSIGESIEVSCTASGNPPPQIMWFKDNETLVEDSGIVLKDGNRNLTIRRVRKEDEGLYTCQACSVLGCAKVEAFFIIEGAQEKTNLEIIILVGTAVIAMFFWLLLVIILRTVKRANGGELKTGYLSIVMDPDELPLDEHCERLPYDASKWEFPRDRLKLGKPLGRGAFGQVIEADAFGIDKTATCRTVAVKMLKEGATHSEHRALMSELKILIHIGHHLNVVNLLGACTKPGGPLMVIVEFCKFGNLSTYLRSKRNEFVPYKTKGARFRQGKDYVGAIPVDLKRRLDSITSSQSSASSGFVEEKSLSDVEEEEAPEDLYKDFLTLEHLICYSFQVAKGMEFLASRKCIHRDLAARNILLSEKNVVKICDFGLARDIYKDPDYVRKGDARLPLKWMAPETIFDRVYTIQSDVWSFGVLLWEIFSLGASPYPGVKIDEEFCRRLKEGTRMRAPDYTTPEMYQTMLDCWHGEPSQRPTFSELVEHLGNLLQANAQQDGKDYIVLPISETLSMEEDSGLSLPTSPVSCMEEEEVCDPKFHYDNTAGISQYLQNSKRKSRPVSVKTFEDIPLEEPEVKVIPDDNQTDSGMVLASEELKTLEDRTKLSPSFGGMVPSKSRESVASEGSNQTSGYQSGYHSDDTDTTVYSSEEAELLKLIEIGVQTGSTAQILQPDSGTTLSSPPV

Structure (SMILES) | IC50 (HUVEC) [nM] | IC50 [1] [nM] | inhibition [2] [%]
Clc1ccc(Nc2nnc(Cc3ccncc3)c3ccccc23)cc1 | 6 |  | 
O=C(Nc1ccc(Cl)cc1)c1ccccc1SCc1ccncc1 |  | 46 | 
O=C(Nc1ccc(Cl)cc1)c1cccnc1SCc1ccncc1 |  | 26 | 
O=C(Nc1ccc(Cl)cc1)c1ccccc1OCc1ccncc1 | > 2000 | > 1000 | 54
S=C(Nc1ccc(Cl)cc1)c1ccccc1OCc1ccncc1 |  | > 1000 | 0
